Inconclusive results are not listed. The source made the active and inactive calls.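 Rule for the calls, unless noted: active = inhibition over a set limit, the all-compound mean plus 3 SD, in both replicate runs; inconclusive = over that limit in just one replicate run; inactive = at or under that limit in both runs.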
What was measured:
[1] = S. cerevisiae growth inhibition in permissive medium (OD615), pilot counter-assay for S. cerevisiae lifespan shortening project, permissive growth control (AID 705;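 active = growth inhibition above 25% in both replicates, a cutoff set 3 SD above the mean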); conditions: OD615, 24 h, at 10 µM, active compounds read high
Summary of the method: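 System: Engineered DeaD yeast | Buffer or medium: SC raffinose/galactose permissive medium | Incubation: Cells pre-grown 4 h, then 24 h compound exposure, 30 °C humidified | Measured by: Absorbance (optical density) at 615 nm | Read-out: Reduction in yeast growth (OD615)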

[2] = S. cerevisiae growth inhibition in restrictive medium, OD615, pilot screen, restrictive growth control, yeast lifespan reduction project (AID 706;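 active = growth inhibition above a set limit, 3 SD over mean compound inhibition, in both replicates, cut at about 43% in these data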;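 note: modified DeaD lifespan yeast strain shifted to restrictive glucose medium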); conditions: OD615, 48 h, at 10 µM, active compounds read high
Summary of the method: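 Material: modified S. cerevisiae; Medium: glucose-based CSMM-D restrictive medium; Compound dosing: one concentration, 10 µM final, 0.25% DMSO; Incubation: 48 h compound exposure at 30 °C; Measured by: OD615.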

[3] = doxorubicin toxicity protection in MRP-1 cells – H69AR cells, CellTiter-Glo, duplicate, MRP-1 activator project, pilot screen (AID 807;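 active = viability increase at or above a cutoff of the median across tested compounds plus 3 SD, cut at about 8.5% in these data, passing the limit was not always enough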;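 note: compound pretreatment 18-22 h then 72 h combined with doxorubicin; 0% = doxorubicin alone and 100% = vehicle without doxorubicin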); conditions: H69AR viability with doxorubicin, CellTiter-Glo luminescence; at 10 µM; active compounds read high
[4] = viability of HCT116 without oncogenic beta-catenin – human colon tumor cells, pilot screen (AID 823;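 active = cell viability at or below a set limit in both duplicate runs, the limit being the all-compound median minus 4 SD, cut at about 23% in these data, passing the limit was not always enough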;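 note: 0% = wells killed by 20 µM Hyamine and 100% = untreated DMSO cell wells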); conditions: HCT116 beta-catenin knockout viability, CellTiter-Glo, 60 h; at 10 µM; active compounds read low
[5] = viability of PTEN-null HCT116 cells – cell-based, HCT116 clonal line, CellTiter-Glo, pilot screen (AID 824;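 active = viability at or below 27.92% in each of two runs, the all-compound median minus 4 SD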;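 note: 0% = 20 µM Hyamine control and 100% = vehicle cell control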); conditions: HCT116 PTEN-deleted viability, 60 h, at 10 µM, active compounds read low
[6] = RAM pathway blockade in budding yeast – dse1pr::URA3 reporter, 5-FOA selection, pilot screen (AID 869);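 note: 0% = DMSO wells with no growth and 100% = 10 µM 1-NA-PP1 with full growth; RAM network block rescues cells from 5-FOA so hits raise OD615 growth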; conditions: S. cerevisiae dse1pr::URA3 5-FOA growth, OD615, 2 d; at 10 µM; active compounds read high; strain carries analog-sensitive mutant Cbk1 kinase
[7] = RAM signaling pathway blockade in yeast – S. cerevisiae, Pdr1DBD-CYC8 efflux-inhibited sensitized strain, primary screen (AID 1298;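 active = RAM network inhibition above 8.4% in each of two replicates, 3 SD over the compound average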;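 note: 0% = DMSO untreated cells without growth and 100% = 10 µM 1-NA-PP1 full growth; higher means more yeast growth rescued from 5-FOA killing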); conditions: S. cerevisiae cbk1-as DSE1-URA3 strain, 5-FOA growth OD615, 2 d; at 50 µM; active compounds read high

NS(=O)(=O)c1ccc(CNC(=O)NC2(c3ccccc3)CC2)cc1
inactive: growth inhibition [1] -14.6% | growth inhibition [2] -6.6% | viability increase [3] -2.9% | viability [4] 102% | viability [5] 87.2% | inhibition [6] 1.08% | RAM network inhibition [7] 3.05%

Cc1ccc(OS(=O)Nc2cccc3nccnc23)cc1 (configuration not stated)
inactive: growth inhibition [1] 1.61% | growth inhibition [2] 13.2% | viability increase [3] -4.19% | viability [4] 56.8% | viability [5] 55% | inhibition [6] 1.72% | RAM network inhibition [7] 2.2%

Cn1nc(-c2ccc(Cl)cc2)c2cc(C(=O)N3CCN(c4ccccn4)CC3)sc21
inactive: growth inhibition [1] -0.13% | growth inhibition [2] 28.7% | viability increase [3] -5.31% | viability [4] 37% | viability [5] 35.1% | inhibition [6] -0.47% | RAM network inhibition [7] 4.7%

CCc1ccc(S(=O)(=O)NCc2cn3c(C)csc3n2)s1
inactive: growth inhibition [1] 0.075% | growth inhibition [2] 5.25% | viability increase [3] -2.89% | viability [4] 102% | viability [5] 94.1% | inhibition [6] 0.37% | RAM network inhibition [7] 2.22%

COc1ccc(-n2nnc3c(=O)n(CC(=O)OCc4ccccc4)cnc32)cc1
inactive: growth inhibition [1] 0.92% | growth inhibition [2] 1.45% | viability increase [3] -1.76% | viability [4] 98.7% | viability [5] 99.9% | inhibition [6] 1.19% | RAM network inhibition [7] 6.18%

Cn1c(=O)oc2cc(S(=O)(=O)N3CCC(C(=O)N4CCN(c5ccccc5)CC4)CC3)ccc21
inactive: growth inhibition [1] 0.31% | growth inhibition [2] 3.94% | viability increase [3] -2.78% | viability [4] 94.6% | viability [5] 93.1% | inhibition [6] -0.21% | RAM network inhibition [7] 7.13%

O=C(Nc1nc(-c2ccc3c(c2)OCO3)cs1)C1COc2ccccc2O1 (configuration not stated)
inactive: growth inhibition [1] 0.51% | growth inhibition [2] 3.12% | viability increase [3] 1.56% | viability [4] 99.8% | viability [5] 88.9% | inhibition [6] 2.81% | RAM network inhibition [7] 4.11%

O=C(Nc1ccc(Br)cc1F)c1ccc2c(c1)N(Cc1ccccc1)C(=O)CS2=O (configuration not stated)
inactive: growth inhibition [1] -7.48% | growth inhibition [2] 1.12% | viability increase [3] -0.49% | viability [4] 81.1% | viability [5] 67.8% | inhibition [6] 2.64% | RAM network inhibition [7] 2.84%

Cc1ccc(NC(=O)c2c(O)c3ccccc3n(C)c2=O)nc1
inactive: growth inhibition [1] -3.92% | growth inhibition [2] 9.36% | viability increase [3] -5.52% | viability [4] 75.3% | viability [5] 70.2% | inhibition [6] 0.36% | RAM network inhibition [7] -1.46%

c1ccc(Cn2ncc3c(N4CCCCC4)ncnc32)cc1
inactive: growth inhibition [1] -0.96% | growth inhibition [2] 8.13% | viability increase [3] -0.97% | viability [4] 96.2% | viability [5] 95.4% | inhibition [6] 0.01% | RAM network inhibition [7] 3.67%

O=C(NCC1(c2ccccc2)CCOCC1)c1ccc(Br)o1
inactive: growth inhibition [1] -2.18% | growth inhibition [2] -3.91% | viability increase [3] 2.31% | viability [4] 93% | viability [5] 92.3% | inhibition [6] 0.365% | RAM network inhibition [7] 2.97%

CC(C)NS(=O)(=O)c1ccc(CCC(=O)NCc2cccnc2)cc1
inactive: growth inhibition [1] 2.32% | growth inhibition [2] -6.38% | viability increase [3] -0.9% | viability [4] 88% | viability [5] 92.5% | inhibition [6] 1.33% | RAM network inhibition [7] 1.08%

COc1ccc2c(c1)C(=O)CC(c1ccccc1F)O2 (configuration not stated)
inactive: growth inhibition [1] -12% | growth inhibition [2] -1.22% | viability increase [3] -3.63% | viability [4] 65.4% | viability [5] 74.3% | inhibition [6] 1.22% | RAM network inhibition [7] 5.83%

CCOC(=O)C1CCCCN1Cc1cc(Cl)ccc1O (configuration not stated)
inactive: growth inhibition [1] -3.16% | growth inhibition [2] -13.2% | viability increase [3] 0.31% | viability [4] 87% | viability [5] 81% | inhibition [6] 0.74% | RAM network inhibition [7] 3.98%

CC12CC(NC(=O)N1CCc1ccccc1)c1ccccc1O2 (configuration not stated)
inactive: growth inhibition [1] -8.73% | growth inhibition [2] -25% | viability increase [3] -3.43% | viability [4] 74.9% | viability [5] 73.8% | inhibition [6] 1.45% | RAM network inhibition [7] 5.31%

Cn1c(=O)oc2cc(S(=O)(=O)Nc3ccc(Cl)cc3F)ccc21
inactive: growth inhibition [1] -9.48% | growth inhibition [2] -19.3% | viability increase [3] 2.12% | viability [4] 105% | viability [5] 92.7% | inhibition [6] 0.53% | RAM network inhibition [7] 9.07%

COc1ccc(C2C(C(N)=O)=C(C)Nc3nc(-c4ccccc4)nn32)cc1OC (configuration not stated)
inactive: growth inhibition [1] -4.7% | growth inhibition [2] -8.15% | viability increase [3] -1.13% | viability [4] 95.3% | viability [5] 95.2% | inhibition [6] 0.78% | RAM network inhibition [7] -0.68%

NC(=O)c1cccc(S(=O)(=O)N2CC(c3ccccc3)CC2=O)c1 (configuration not stated)
inactive: growth inhibition [1] -15.8% | growth inhibition [2] -15% | viability increase [3] -1.11% | viability [4] 99.5% | viability [5] 96.1% | inhibition [6] 0.075% | RAM network inhibition [7] -0.76%

CCc1ccccc1N1CC23C=CC(O2)C(C(=O)OC)C3C1=O (configuration not stated)
inactive: growth inhibition [1] -17.5% | growth inhibition [2] -18.8% | viability increase [3] -0.91% | viability [4] 92.7% | viability [5] 99% | inhibition [6] 0.9% | RAM network inhibition [7] 5.27%

COc1ccc(N2CC(C(=O)Nc3ccc(S(=O)(=O)Nc4nc(C)cc(C)n4)cc3)CC2=O)cc1 (configuration not stated)
inactive: growth inhibition [1] -8.26% | growth inhibition [2] -7.87% | viability increase [3] -1.39% | viability [4] 100% | viability [5] 91.4% | inhibition [6] 1% | RAM network inhibition [7] 2.5%

N#Cc1nc(COc2cccc(Cl)c2)oc1NCc1ccco1
inactive: growth inhibition [1] -14% | growth inhibition [2] 3.77% | viability increase [3] -2.87% | viability [4] 89% | viability [5] 89.4% | inhibition [6] 1.65% | RAM network inhibition [7] 7.41%

CCc1ccc(C2CC(=O)NC(SCC(=O)OC(C)C)=C2C#N)cc1 (configuration not stated)
inactive: growth inhibition [1] -13.8% | growth inhibition [2] -4.45% | viability increase [3] 0.08% | viability [4] 78.9% | viability [5] 79.5% | inhibition [6] 1.15% | RAM network inhibition [7] 2.6%

O=C(NC1CCN(Cc2ccccc2)CC1)C1CCCN(c2nnc(-n3cccc3)s2)C1 (configuration not stated)
inactive: growth inhibition [1] -4.03% | growth inhibition [2] 11.1% | viability increase [3] -4.97% | viability [4] 93.1% | viability [5] 84.5% | inhibition [6] 0.085% | RAM network inhibition [7] 0.11%

COc1ccccc1N1CCN(C(=O)c2ccc(Br)s2)CC1
inactive: growth inhibition [1] -10.4% | growth inhibition [2] -6.29% | viability increase [3] -1.58% | viability [4] 87% | viability [5] 91.1% | inhibition [6] 1.69% | RAM network inhibition [7] 6.83%

CCS(=O)(=O)NCc1csc(-c2ccccc2)n1
inactive: growth inhibition [1] -0.375% | growth inhibition [2] -0.625% | viability increase [3] -2% | viability [4] 89.9% | viability [5] 87.5% | inhibition [6] 0.635% | RAM network inhibition [7] 5.48%

Cc1cc2ccccc2n1CCNC(=O)c1cccs1
inactive: growth inhibition [1] 0.02% | growth inhibition [2] 7.93% | viability increase [3] -2.29% | viability [4] 92.6% | viability [5] 91.4% | inhibition [6] 1.69% | RAM network inhibition [7] 3.36%

CCCOC(=O)C1=C(C)NC2=C(C(=O)CC(C)(C)C2)C1c1ccc(N(C)C)cc1 (configuration not stated)
inactive: growth inhibition [1] -2.65% | growth inhibition [2] 0.07% | viability increase [3] -2.59% | viability [4] 90.8% | viability [5] 80.9% | inhibition [6] -0.505% | RAM network inhibition [7] 6.21%

CC1(C)Cc2c(C#N)c(NCCCO)nc(-c3ccccc3)c2CO1
inactive: growth inhibition [1] -7.54% | growth inhibition [2] -20.9% | viability increase [3] -4.65% | viability [4] 88% | viability [5] 85.3% | inhibition [6] 0.25% | RAM network inhibition [7] -0.94%

COc1ccc(N(CC(=O)NCc2cccs2)S(=O)(=O)c2cccnc2)cc1
inactive: growth inhibition [1] 5.41% | growth inhibition [2] 4.48% | viability increase [3] -0.05% | viability [4] 107% | viability [5] 106% | inhibition [6] 0.045% | RAM network inhibition [7] 7.1%

CCCOc1ccccc1C1NC(=O)NC(C)=C1C(=O)OCCOC(C)C (configuration not stated)
inactive: growth inhibition [1] -12.9% | growth inhibition [2] -13.2% | viability increase [3] -2.17% | viability [4] 89.5% | viability [5] 91.4% | inhibition [6] 0.325% | RAM network inhibition [7] 5.61%

COc1ccc(OC)c2sc(NC(=O)c3ccc(Cl)s3)nc12
active: viability [4] 22% | viability [5] 13.8%
inactive: growth inhibition [1] -16.4% | growth inhibition [2] -10.6% | viability increase [3] -3.79% | inhibition [6] 3.47% | RAM network inhibition [7] 5.85%

c1nc2nc3c(c(N4CCOCC4)n2n1)CCCC3
inactive: growth inhibition [1] -6.33% | growth inhibition [2] 11.4% | viability increase [3] -1.47% | viability [4] 103% | viability [5] 99.7% | inhibition [6] 0.645% | RAM network inhibition [7] 0.44%

CCCN1C(=O)c2cc(C(=O)NC3CCCC3)ccc2C1O (configuration not stated)
inactive: growth inhibition [1] -10.3% | growth inhibition [2] -1.61% | viability increase [3] -2.46% | viability [4] 103% | viability [5] 95.5% | inhibition [6] 0.125% | RAM network inhibition [7] 9.43%

CC1Cc2nc(SCC(=O)NCCc3ccccc3)n(C)c(=O)c2S1 (configuration not stated)
inactive: growth inhibition [1] -11.5% | growth inhibition [2] -1.29% | viability increase [3] -2.25% | viability [4] 100% | viability [5] 104% | inhibition [6] 1.77% | RAM network inhibition [7] 2.27%

CCCCN=C(C)C1=C(O)CSC1=O
inactive: growth inhibition [1] -1.78% | growth inhibition [2] 4.99% | viability increase [3] -1.7% | viability [4] 104% | viability [5] 99.7% | inhibition [6] 2% | RAM network inhibition [7] 3.8%

CCn1c(N2CCC(C)CC2)nc2c1c(=O)n(C)c(=O)n2C
inactive: growth inhibition [1] -10.5% | growth inhibition [2] 1.69% | viability increase [3] -0.88% | viability [4] 92.9% | viability [5] 85% | inhibition [6] 1.12% | RAM network inhibition [7] 0.06%
